Measurements from ChEMBL document CHEMBL1134439, “Radioiodinated styrylbenzenes and thioflavins as probes for amyloid aggregates” (J Med Chem, 2001).

How the values were obtained:
Mus musculus [1] = experiment: Biodistribution was measured in mice liver 60 minutes after intravenous injection of [125I]-labeled styrylbenzene.; type: ADME, organism-based; conditions: in vivo, 1 h
Method in brief: (§1)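 ICR mice (2-3 months old, 20-30 g) under ether anesthesia received 5-10 µCi ¹²⁵I tracer in 0.15 mL saline by tail-vein injection. Animals were killed by cardiac excision at set times post-injection. Organs were removed, weighed and γ-counted. Values are % dose per organ against diluted injectate aliquots, taking blood and muscle as 7% and 40% of body weight. Mean of 3-4 mice ± SD.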

Mus musculus [2] = experiment: Biodistribution was measured in mice skin 6 hours after intravenous injection of [125I]-labeled styrylbenzene.; type: ADME, organism-based, Zone of skin; conditions: in vivo; method in brief: as §1
Mus musculus [3] = experiment: Biodistribution was measured in mice lung 30 minutes after intravenous injection of [125I]-labeled styrylbenzene.; type: ADME, organism-based; conditions: in vivo, 0.5 h; method in brief: as §1
Mus musculus [4] = experiment: Biodistribution was measured in mice brain 24 hours after intravenous injection of [125I]-labeled styrylbenzene; type: ADME, organism-based; conditions: in vivo, in the assay text read “thioflavin” for “styrylbenzene”; method in brief: as §1
Mus musculus [5] = experiment: Biodistribution was measured in mice lung 2 minutes after intravenous injection of [125I]-labeled styrylbenzene.; type: ADME, organism-based; conditions: in vivo; method in brief: as §1
Mus musculus [6] = experiment: Biodistribution was measured in mice lung 6 hours after intravenous injection of [125I]-labeled styrylbenzene.; type: ADME, organism-based; conditions: in vivo, in the assay text read “thioflavin” for “styrylbenzene”; method in brief: as §1
Mus musculus [7] = experiment: Biodistribution was measured in mice skin 2 minutes after intravenous injection of [125I]-labeled styrylbenzene.; type: ADME, organism-based, Zone of skin; conditions: in vivo; method in brief: as §1
Mus musculus [8] = experiment: Biodistribution was measured in mice liver 30 minutes after intravenous injection of [125I]-labeled styrylbenzene.; type: ADME, organism-based; conditions: in vivo, 0.5 h; method in brief: as §1
Mus musculus [9] = experiment: Biodistribution was measured in mice skin 30 minutes after intravenous injection of [125I]-labeled styrylbenzene.; type: ADME, organism-based, Zone of skin; conditions: in vivo, 0.5 h; method in brief: as §1
Mus musculus [10] = experiment: Biodistribution was measured in mice spleen 60 minutes after intravenous injection of [125I]-labeled styrylbenzene.; type: ADME, organism-based; conditions: in vivo, 1 h
Method in brief: (§2)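 ICR mice (2-3 months old, 20-30 g) under ether anesthesia; 0.15 mL saline containing 5-10 µCi ¹²⁵I tracer injected into tail vein. Sacrifice by cardiac excision at set times; organs removed, weighed, γ-counted. Expressed as % dose per organ versus diluted aliquots of injectate. Mean of three or four mice ± SD.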

Mus musculus [11] = experiment: Biodistribution was measured in mice heart 30 minutes after intravenous injection of [125I]-labeled styrylbenzene.; type: ADME, organism-based; conditions: in vivo, 0.5 h; method in brief: as §1
Mus musculus [12] = experiment: Biodistribution was measured in mice lung 24 hours after intravenous injection of [125I]-labeled styrylbenzene.; type: ADME, organism-based; conditions: in vivo, in the assay text read “thioflavin” for “styrylbenzene”; method in brief: as §1
Mus musculus [13] = experiment: Biodistribution was measured in mice blood 30 minutes after intravenous injection of [125I]-labeled styrylbenzene.; type: ADME, organism-based; conditions: in vivo, 0.5 h; method in brief: as §1
[14] = biological target: Amyloid-beta precursor protein (Homo sapiens, UniProt P05067); experiment: Inhibition constant for aggregates of amyloid beta compared to [125I]IMSB
Amyloid-beta precursor protein, sequence (P05067 whole entry): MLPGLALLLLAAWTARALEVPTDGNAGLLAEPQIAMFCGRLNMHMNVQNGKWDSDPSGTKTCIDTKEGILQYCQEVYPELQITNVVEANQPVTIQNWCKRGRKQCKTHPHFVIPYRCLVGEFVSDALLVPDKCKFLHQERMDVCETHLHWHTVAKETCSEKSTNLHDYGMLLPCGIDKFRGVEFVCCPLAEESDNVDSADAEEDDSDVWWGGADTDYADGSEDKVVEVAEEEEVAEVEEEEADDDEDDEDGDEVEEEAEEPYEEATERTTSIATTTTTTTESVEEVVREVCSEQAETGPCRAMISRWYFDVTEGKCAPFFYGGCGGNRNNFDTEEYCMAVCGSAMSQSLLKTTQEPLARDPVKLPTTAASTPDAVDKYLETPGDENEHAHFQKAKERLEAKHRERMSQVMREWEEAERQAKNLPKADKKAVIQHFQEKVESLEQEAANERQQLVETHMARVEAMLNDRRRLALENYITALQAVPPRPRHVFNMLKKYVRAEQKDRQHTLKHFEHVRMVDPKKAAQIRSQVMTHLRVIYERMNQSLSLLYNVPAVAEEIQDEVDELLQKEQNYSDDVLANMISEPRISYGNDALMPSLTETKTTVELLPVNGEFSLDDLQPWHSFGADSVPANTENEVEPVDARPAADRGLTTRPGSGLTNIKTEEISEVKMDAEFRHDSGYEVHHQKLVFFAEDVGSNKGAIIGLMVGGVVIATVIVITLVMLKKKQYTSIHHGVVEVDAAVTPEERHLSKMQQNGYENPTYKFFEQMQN
Method in brief: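 Aβ(1-40) or Aβ(1-42) aggregated at 0.5 or 0.25 mg/mL respectively in pH 7.4 buffer (10 mM sodium phosphate, 1 mM EDTA), 37 °C, 36-42 h with shaking. Competition against ¹²⁵I radioligand with fibrils 10-50 nM (final), 10% EtOH, 1 mL. Incubation 3 h room temperature. Bound ligand collected by GF/B filtration, γ-counted. Ki by nonlinear regression. Mean ± SEM, three experiments in duplicate.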

Mus musculus [15] = experiment: Biodistribution was measured in mice skin 24 hours after intravenous injection of [125I]-labeled styrylbenzene.; type: ADME, organism-based, Zone of skin; conditions: in vivo; method in brief: as §1
Mus musculus [16] = experiment: Biodistribution was measured in mice liver 2 minutes after intravenous injection of [125I]-labeled styrylbenzene.; type: ADME, organism-based; conditions: in vivo; method in brief: as §1
Mus musculus [17] = experiment: Biodistribution was measured in mice muscle 2 minutes after intravenous injection of [125I]-labeled styrylbenzene.; type: ADME, organism-based, Muscle tissue; conditions: in vivo, in the assay text read “thioflavin” for “styrylbenzene”; method in brief: as §1
Mus musculus [18] = experiment: Biodistribution was measured in mice heart 24 hours after intravenous injection of [125I]-labeled styrylbenzene.; type: ADME, organism-based; conditions: in vivo; method in brief: as §1
Mus musculus [19] = experiment: Biodistribution was measured in mice brain 60 minutes after intravenous injection of [125I]-labeled styrylbenzene; type: ADME, organism-based; conditions: in vivo, 1 h; method in brief: as §1
Mus musculus [20] = experiment: Biodistribution was measured in mice muscle 6 hours after intravenous injection of [125I]-labeled styrylbenzene.; type: ADME, organism-based, Muscle tissue; conditions: in vivo; method in brief: as §1
Mus musculus [21] = experiment: Biodistribution was measured in mice muscle 60 minutes after intravenous injection of [125I]-labeled styrylbenzene.; type: ADME, organism-based, Muscle tissue; conditions: in vivo, 1 h; method in brief: as §1
Mus musculus [22] = experiment: Biodistribution was measured in mice lung 60 minutes after intravenous injection of [125I]-labeled styrylbenzene.; type: ADME, organism-based; conditions: in vivo, 1 h; method in brief: as §1
Mus musculus [23] = experiment: Biodistribution was measured in mice liver 6 hours after intravenous injection of [125I]-labeled styrylbenzene.; type: ADME, organism-based; conditions: in vivo, in the assay text read “thioflavin” for “styrylbenzene”; method in brief: as §1
Mus musculus [24] = experiment: Biodistribution was measured in mice spleen 30 minutes after intravenous injection of [125I]-labeled styrylbenzene.; type: ADME, organism-based; conditions: in vivo, 0.5 h; method in brief: as §2
Mus musculus [25] = experiment: Biodistribution was measured in mice spleen 2 minutes after intravenous injection of [125I]-labeled styrylbenzene.; type: ADME, organism-based; conditions: in vivo; method in brief: as §1
Mus musculus [26] = experiment: Biodistribution was measured in mice spleen 24 hours after intravenous injection of [125I]-labeled styrylbenzene.; type: ADME, organism-based; conditions: in vivo
Mus musculus [27] = experiment: Biodistribution was measured in mice blood 6 hours after intravenous injection of [125I]-labeled styrylbenzene.; type: ADME, organism-based; conditions: in vivo; method in brief: as §1
Mus musculus [28] = experiment: Biodistribution was measured in mice kidney 2 minutes after intravenous injection of [125I]-labeled styrylbenzene.; type: ADME, organism-based; conditions: in vivo; method in brief: as §1
Mus musculus [29] = experiment: Biodistribution was measured in mice kidney 30 minutes after intravenous injection of [125I]-labeled styrylbenzene.; type: ADME, organism-based; conditions: in vivo, 0.5 h; method in brief: as §1
Mus musculus [30] = experiment: Biodistribution was measured in mice spleen 6 hours after intravenous injection of [125I]-labeled thioflavin.; conditions: in vivo
Mus musculus [31] = experiment: Biodistribution was measured in mice muscle 24 hourss after intravenous injection of [125I]-labeled styrylbenzene.; type: ADME, organism-based, Muscle tissue; conditions: in vivo; method in brief: as §1
Mus musculus [32] = experiment: Biodistribution was measured in mice blood 24 hours after intravenous injection of [125I]-labeled styrylbenzene.; type: ADME, organism-based; conditions: in vivo; method in brief: as §1
Mus musculus [33] = experiment: Biodistribution was measured in mice heart 60 minutes after intravenous injection of [125I]-labeled styrylbenzene.; type: ADME, organism-based; conditions: in vivo, 1 h; method in brief: as §1
Mus musculus [34] = experiment: Biodistribution was measured in mice kidney 60 minutes after intravenous injection of [125I]-labeled styrylbenzene.; type: ADME, organism-based; conditions: in vivo, 1 h; method in brief: as §1
Mus musculus [35] = experiment: Biodistribution was measured in mice kidney 6 hours after intravenous injection of [125I]-labeled styrylbenzene.; type: ADME, organism-based; conditions: in vivo; method in brief: as §1
Mus musculus [36] = experiment: Biodistribution was measured in mice muscle 30 minutes after intravenous injection of [125I]-labeled styrylbenzene.; type: ADME, organism-based, Muscle tissue; conditions: in vivo, 0.5 h; method in brief: as §1
Mus musculus [37] = experiment: Biodistribution was measured in mice blood 60 minutes after intravenous injection of [125I]-labeled styrylbenzene.; type: ADME, organism-based; conditions: in vivo, 1 h; method in brief: as §1
Mus musculus [38] = experiment: Biodistribution was measured in mice heart 6 hours after intravenous injection of [125I]-labeled styrylbenzene.; type: ADME, organism-based; conditions: in vivo; method in brief: as §1
Mus musculus [39] = experiment: Biodistribution was measured in mice brain 2 minutes after intravenous injection of [125I]-labeled styrylbenzene; type: ADME, organism-based; conditions: in vivo, in the assay text read “thioflavin” for “styrylbenzene”; method in brief: as §1
Mus musculus [40] = experiment: Biodistribution was measured in mice liver 24 hours after intravenous injection of [125I]-labeled styrylbenzene.; type: ADME, organism-based; conditions: in vivo; method in brief: as §1
Mus musculus [41] = experiment: Biodistribution was measured in mice blood 2 minutes after intravenous injection of [125I]-labeled styrylbenzene.; type: ADME, organism-based; conditions: in vivo; method in brief: as §1
Mus musculus [42] = experiment: Biodistribution was measured in mice brain 6 hours after intravenous injection of [125I]-labeled styrylbenzene; type: ADME, organism-based; conditions: in vivo; method in brief: as §1
Mus musculus [43] = experiment: Biodistribution was measured in mice kidney 24 hours after intravenous injection of [125I]-labeled styrylbenzene.; type: ADME, organism-based; conditions: in vivo; method in brief: as §1
Mus musculus [44] = experiment: Biodistribution was measured in mice skin 60 minutes after intravenous injection of [125I]-labeled styrylbenzene.; type: ADME, organism-based, Zone of skin; conditions: in vivo, 1 h; method in brief: as §1
Mus musculus [45] = experiment: Biodistribution was measured in mice brain 30 minutes after intravenous injection of [125I]-labeled styrylbenzene; type: ADME, organism-based; conditions: in vivo, 0.5 h; method in brief: as §1
Mus musculus [46] = experiment: Biodistribution was measured in mice heart 2 minutes after intravenous injection of [125I]-labeled styrylbenzene.; type: ADME, organism-based; conditions: in vivo; method in brief: as §1

## CN(C)c1ccc(-c2nc3ccc(I)cc3s2)cc1
Mus musculus [1]
  Dose/organ: 9.21%
Mus musculus [2]
  Dose/organ: 3.8%
Mus musculus [3]
  Dose/organ: 0.72%
Mus musculus [4]
  Dose/organ: 0.04%
Mus musculus [5]
  Dose/organ: 5.91%
Mus musculus [6]
  Dose/organ: 0.21%
Mus musculus [7]
  Dose/organ: 3.2%
Mus musculus [8]
  Dose/organ: 10.93%
Mus musculus [9]
  Dose/organ: 7.4%
Mus musculus [10]
  Dose/organ: 0.17%
Mus musculus [11]
  Dose/organ: 0.2%
Mus musculus [12]
  Dose/organ: 0.03%
Mus musculus [13]
  Dose/organ: 3.26%
[14]
  Ki: > 5 µM
Mus musculus [15]
  Dose/organ: 0.2%
Mus musculus [16]
  Dose/organ: 31.62%
Mus musculus [17]
  Dose/organ: 17.81%
Mus musculus [18]
  Dose/organ: 0.01%
Mus musculus [19]
  Dose/organ: 1.57%
Mus musculus [20]
  Dose/organ: 2.93%
Mus musculus [21]
  Dose/organ: 12.81%
Mus musculus [22]
  Dose/organ: 0.78%
Mus musculus [23]
  Dose/organ: 1.52%
Mus musculus [24]
  Dose/organ: 0.2%
Mus musculus [25]
  Dose/organ: 0.59%
Mus musculus [26]
  Dose/organ: 0.01%
Mus musculus [27]
  Dose/organ: 1.44%
Mus musculus [28]
  Dose/organ: 5.42%
Mus musculus [29]
  Dose/organ: 2.24%
Mus musculus [30]
  Dose/organ: 0.04%
Mus musculus [31]
  Dose/organ: 0.33%
Mus musculus [32]
  Dose/organ: 0.29%
Mus musculus [33]
  Dose/organ: 0.17%
Mus musculus [34]
  Dose/organ: 2.23%
Mus musculus [35]
  Dose/organ: 0.54%
Mus musculus [36]
  Dose/organ: 12.89%
Mus musculus [37]
  Dose/organ: 3.79%
Mus musculus [38]
  Dose/organ: 0.05%
Mus musculus [39]
  Dose/organ: 0.6%
Mus musculus [40]
  Dose/organ: 0.3%
Mus musculus [41]
  Dose/organ: 15.74%
Mus musculus [42]
  Dose/organ: 0.65%
Mus musculus [43]
  Dose/organ: 0.06%
Mus musculus [44]
  Dose/organ: 12.8%
Mus musculus [45]
  Dose/organ: 0.9%
Mus musculus [46]
  Dose/organ: 1.79%

## CN1CCN(c2ccc(-c3nc4ccc(Br)cc4s3)cc2)CC1
[14]
  Ki: > 2.4 µM
